From PubChem
INS promoter inh – inhibitors of insulin promoter-driven GFP, primary screen, imaging, TRM-6 cells (human fetal islet line), eGFP reporter, cell count; hit rate 0.9% among 130,000; reporter expression induced with tamoxifen; AID 1273, 2008; inhibition, % at 2 µM;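 active = inhibition above the mean plus 3 SD, with well images judged a real hit on visual review, cut at about 60% in these data, passing the limit was not always enough; inconclusive = inhibition over the cutoff but images rejected on review; inactive = inhibition not above the cutoff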
Yeast growth inh – growth inhibitors of yeast BB579 in restrictive medium, primary screen, yeast lifespan-shortening project, S. cerevisiae. OD615, 48 h. inhibition, % at 10 µM. hit rate 0.51% among 140,000;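 active = inhibition above a set limit, 3 SD over the mean compound inhibition, cut at about 44% in these data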
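controls = amphotericin B 10 µg/mL, positive | assay system = DeaD yeast strain BB579 | schedule = 48 h compound exposure at 30 °C after 4 h preincubation | detection = OD615 turbidity measurement | medium = restrictive CSMM-D medium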
Yeast life ext – compounds extending yeast replicative lifespan, primary screen, S. cerevisiae, OD615; hit rate 0.68% among 130,000; S. cerevisiae growth with nicotinamide; deaD strain in restrictive glucose medium; inhibition of the nicotinamide effect, % at 10 µM; AID 775, 2007;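 active = inhibition above a set limit, placed 3 SD over the median of all compounds, cut at about 26% in these data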
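Assay system: DeaD-strain S. cerevisiae. Medium: CSMM-D glucose medium, restrictive. Reagent: nicotinamide, 1.5 mM, co-present with compound. Compound: 10 µM single point, 0.25% DMSO. Schedule: culture preincubation 4 h, compound exposure 48 h, both 30 °C. Detection: absorbance at 615 nm.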
Measles CPE – compounds protecting cells from measles virus cytopathic effect, primary screen, measles RdRp inhibitor project, single point, MLSMR library, absorbance; Measles virus-infected cells, CPE protection; hit rate 1.5% among 140,000; protection (pct of control), % at 4 µM; in the data active = protection mostly above about 24%, no sharp cut-off; inactive = mostly below about 26%
RAM network inh – inhibitors of the yeast RAM network, primary screen, dse1pr::URA3 reporter, 5-FOA selection. hit rate 1.8% among 190,000. inhibition, % at 50 µM. S. cerevisiae dse1pr::URA3 reporter, 5-FOA growth OD615, 2 d; analog-sensitive cbk1-as2 kinase mutant strain. AID 868, 2007;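 active = inhibition above a set limit, 3 SD over mean compound inhibition, cut at about 8.4% in these data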;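 note: inhibition rescues growth on 5-FOA so higher OD means more RAM inhibition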
MDM2 E3 inh – MDM2-luciferase reporter signal enhancers, primary screen, MDM2 E3 ligase inhibitor project, cell-based, luminescence, 1536-well. cell-based MDM2 ubiquitination luciferase reporter, 2 h; 0 = plate control, 100 = twice control, blank-subtracted. E3 ubiquitin-protein ligase Mdm2 (Homo sapiens), Q00987. hit rate 0.11% among 210,000. signal enhancement, % at 5 µM. AID 1230, 2008;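 active = signal enhancement of 30% or more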;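 note: luminescence tracks abundance of the self-degrading MDM2-luciferase fusion protein; higher signal means inhibition of MDM2 E3 ligase activity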
Target sequence (Q00987 whole entry, looked up, the tested form may be a part): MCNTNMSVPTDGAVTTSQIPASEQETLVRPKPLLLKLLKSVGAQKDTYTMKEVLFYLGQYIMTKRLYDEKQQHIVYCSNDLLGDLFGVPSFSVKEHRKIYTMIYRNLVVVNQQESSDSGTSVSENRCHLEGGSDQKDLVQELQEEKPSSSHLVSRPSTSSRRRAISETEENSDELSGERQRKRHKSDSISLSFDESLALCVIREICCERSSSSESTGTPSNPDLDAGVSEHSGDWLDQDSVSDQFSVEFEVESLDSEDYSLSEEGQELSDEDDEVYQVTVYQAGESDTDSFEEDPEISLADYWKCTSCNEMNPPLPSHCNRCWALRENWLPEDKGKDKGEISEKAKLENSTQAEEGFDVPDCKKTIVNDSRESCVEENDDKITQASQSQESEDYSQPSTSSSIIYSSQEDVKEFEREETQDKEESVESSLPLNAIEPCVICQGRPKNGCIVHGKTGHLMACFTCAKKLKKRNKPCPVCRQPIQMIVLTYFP
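Material: stable MDM2–luciferase fusion reporter cells / Quantity: 2000 cells/well / Dosing: single 5 µM compound dose, 0.2% final DMSO / Buffer or medium: DMEM / Schedule: 4 h cell settling then 2 h compound exposure, 37 °C / Detection: luminescence with SteadyLite reagent, 15 min at room temperature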
RAM 5-FOA – 5-FOA growth of efflux-deficient control yeast, dose response, counter-screen for RAM network inhibitor project, S. cerevisiae, OD615; shares compounds with RAM network inh; S. cerevisiae efflux-deficient reporter strain, 5-FOA growth OD615, 2 days; max inhibition, %; 1,200 tested, under 10 active; call rule not given here
Hits are given with their value; – = inactive; ? = inconclusive; · = no result given. An excerpt weighted towards active compounds, which were near 4% of everything screened.

SMILES | INS promoter inh | Yeast growth inh | Yeast life ext | Measles CPE | RAM network inh | MDM2 E3 inh | RAM 5-FOA
c1ccc(-c2nc(CSc3nnnn3-c3ccccc3)cs2)cc1 | · | – | – | – | – | – | –
CSCSC1=C(C#N)C(c2ccc(Cl)cc2)C(C(C)=O)=C(C)N1 (stereo not drawn) | – | – | – | – | 15 | – | –
CC1CN(Cc2ccccc2)C(C)CC1O (stereo not drawn) | · | · | · | · | – | – | ·
N#CC(Nc1ccccc1)c1ccccc1OCc1ccccc1 (stereo not drawn) | – | – | – | – | 14 | – | –
O=C(NCC1CCCN(Cc2ccc3nonc3c2)C1)c1cccc(C(F)(F)F)c1 (stereo not drawn) | – | · | · | · | – | – | ·
CCn1cc(C(=O)OCC(=O)NCc2ccc3c(c2)OCO3)c(=O)c2ccc(C)nc21 | · | – | – | – | – | – | ·
Cc1nn(Cc2ccccc2)c(Cl)c1C(=O)OCc1nnc(-c2ccccc2)o1 | · | – | – | – | 16 | – | –
O=C(Nc1ccc(F)cc1)N1CCC(c2nc3c(nnn3Cc3ccccc3Cl)c(=O)[nH]2)CC1 | · | · | · | · | – | – | ·
O=C(c1nc2ccccn2c1CNCCCn1cccn1)N1CCCC1 | · | · | · | · | – | – | ·
O=S(=O)(NCc1ccccc1Cl)c1cccs1 | – | · | · | · | – | – | ·
Cc1cc(C)c2c(c1)/C(=c1/sc3n(c1=O)CN(c1ccccc1)CN=3)C(=O)N2 | · | · | · | · | · | – | ·
CCCCN1C(=O)C2(NNc3ccccc3O2)c2ccccc21 (stereo not drawn) | – | – | – | – | 15 | – | –
COc1ccccc1OC(=O)CCN1c2ccccc2Sc2ccccc21 | – | – | – | – | 14 | – | –
COC(=O)C/C=C/[C@@H](C)[C@@H](/C=N/OC[C@H]1O[C@H](c2ccccc2)C=C[C@@H]1Oc1ccc(OC)cc1)NS(=O)(=O)c1ccc(C)cc1 | – | – | – | – | 16.4 | · | –
CCc1c(C#N)c(SCc2c(C)noc2C)nc2c1C(=O)CC(C)(C)C2 | – | – | – | – | 12 | – | –
CCN(C(=O)C1CCN(S(=O)(=O)c2ccc3c(c2)oc(=O)n3C)CC1)c1cccc(C)c1 | · | – | – | – | – | – | ·
O=C(CSc1nc2ccccc2c(=O)n1CCC(=O)N1CCCCC1)NCc1ccccc1 | – | – | – | – | 18 | – | –
NC(N)=NC(N)=Nc1ccc2ccccc2c1 | · | · | · | · | – | – | ·
CCCCN(CCCC)S(=O)(=O)c1ccc(NS(=O)(=O)c2ccc(NC(C)=O)cc2)cc1 | – | – | – | – | 17 | – | –
CN(c1ccccc1)S(=O)(=O)c1cccc(NC(=O)CSc2ncc(C(F)(F)F)cc2Cl)c1 | · | – | – | – | – | – | ·
CCNC(=O)COC(=O)c1sccc1C | · | · | · | · | – | – | ·
O=C(Nc1ccccc1)C1=C[C@@H](C2CCCCC2)C[C@@H](OCCCCO)O1 | · | · | · | · | – | · | ·
O=C(NC1CCCC1)C(c1ccncc1)N(Cc1ccccc1)C(=O)Cc1cccs1 (stereo not drawn) | – | – | – | – | – | – | ·
Cc1cccc(Nc2nc(NCc3ccco3)c3ccccc3n2)c1 | – | – | – | – | 16 | – | –
O=[N+]([O-])c1ccc(COc2cccc(CNc3ccc(Br)cc3)c2)cc1 | · | – | – | – | 14.2 | – | –
SMILES | INS promoter inh | Yeast growth inh | Yeast life ext | Measles CPE | RAM network inh | MDM2 E3 inh | RAM 5-FOA
CCc1oc2ccccc2c1C(=O)c1cc(Br)c(O)c(Br)c1 | – | 82 | – | – | 16 | – | –
S=C(NCC1CCCCC1)Nc1ccc(Oc2ccccc2)cc1 | – | 49 | – | – | 15 | – | –
COc1ccc(O[C@H]2C=C[C@@H](c3ccccc3)O[C@@H]2CO/N=C(\C)CCC(=O)OC[C@H]2O[C@H](c3ccccc3)C=C[C@@H]2Oc2ccc(OC)cc2)cc1 | – | – | – | – | 25.4 | · | –
CCOC(=O)C1=C(NC(=S)NC(=O)c2ccccc2)c2ccccc2CC1C(C)C (stereo not drawn) | – | – | – | 50 | 12 | – | –
COc1cccc(-c2cc(C(F)(F)F)nc(N3CCN(c4ccccc4)CC3)n2)c1 | – | – | – | – | 16.4 | – | –
Cc1ccc(S(=O)(=O)NNC(=O)C(O)(c2ccccc2C)c2ccccc2C)cc1 | – | – | – | – | – | – | ·
O=c1c2ccccc2nc(SCc2cccc(F)c2)n1Cc1ccco1 | – | – | – | – | 14 | – | –
CCOC(=O)C(C)Sc1cc(CS(=O)(=O)c2ccccc2)nc(-c2ccccc2)n1 (stereo not drawn) | – | – | – | – | 12 | – | –
COc1ccc(C(=O)/C=C/c2ccc(O)cc2)c(O)c1CC=C(C)C | – | – | – | 25 | 24 | · | –
COc1ccccc1-c1nc2ccccc2nc1-c1ccccc1OC | · | – | – | – | – | – | ·
COc1ccccc1N(CC(O)CN(c1ccccc1)S(C)(=O)=O)S(=O)(=O)c1ccccc1 (stereo not drawn) | – | – | – | – | – | – | ·
C=CCOc1cccc(/C=C2\C(=O)N(Cc3ccc(C)cc3)C(C)=C2C(=O)OC)c1 | · | – | – | – | 18 | – | –
NC(=O)c1nnn(-c2nonc2N)c1-c1ccc([N+](=O)[O-])cc1 | · | · | · | · | – | – | ·
Cc1ccc(C(=O)/C=C/c2ccc(-c3ccccc3[N+](=O)[O-])o2)cc1 | – | – | – | – | 15 | – | –
Cc1cc(C)n(C(=O)CNC(=O)Cc2ccccc2)n1 | – | – | – | – | – | – | ·
COCCn1c(SCC(=O)Nc2ccccc2)nc2c(oc3ccccc32)c1=O | – | · | · | · | – | – | ·
CC(C)OCCCNC(=O)C(NS(=O)(=O)c1ccc2c(c1)c(=O)n(C)c(=O)n2C)c1ccccc1 (stereo not drawn) | · | · | · | · | 13 | – | –
CCn1c(SCC(=O)N/N=C(/C)c2ccncc2)nc2ccccc21 | · | · | · | · | · | – | ·
Cc1cc(C(C)C)n2c(nc3ccccc32)c1C#N | · | · | · | · | – | – | ·
CCOC(=O)c1cc2c(ccn2C)n1CC(=O)N(Cc1ccccc1)c1ccc(F)cc1 | – | – | – | – | – | – | ·
O=C(/C=C/c1ccc(-c2ccccc2)o1)c1ccccc1 | – | – | – | – | 11 | – | –
O=C(NC(=S)Nc1ccc(Oc2ccc(Cl)cc2)cc1)c1ccccc1 | – | – | – | – | 16.5 | – | –
CCOC(=S)SCC(=O)N1CCc2cc(OC)c(OC)cc2C1C1C(=O)CC(C)(C)CC1=O (stereo not drawn) | – | – | – | – | – | – | ·
